Active and inactive are the calls of the source. The rule behind the calls is not given here.
Tests used:
[1] = target: Induced myeloid leukemia cell differentiation protein Mcl-1/Bcl-2-like protein 11 (Homo sapiens, UniProt Q07820); assay: Inhibition of Mcl1/Bim (unknown origin) by ELISA; type: protein assay
[2] = target: Bcl-xL/Bcl-2-like protein 11 (Homo sapiens, UniProt Q07817); assay: Inhibition of Bcl-xL/Bim (unknown origin) by ELISA; type: protein assay
MDA-MB-468 [3] = assay: Reduction in Mcl1 level in human MDA-MB-468 cells at 10 uM; type: functional, cell-based
Procedure, shortened: (§1)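 Human MDA-MB-468 breast cancer cells were exposed to the derivatives at 3 μM, and some at up to 10 μM. Cells were then processed for western blotting. Read-outs were Mcl-1 protein level and caspase 3 cleavage, used as the apoptosis marker.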

MDA-MB-468 [4] = assay: Induction of apoptosis in human MDA-MB-468 cells assessed as caspase 3 activity at 10 uM for 16 hrs; type: functional, cell-based; procedure, shortened: as §1
MDA-MB-468 [5] = assay: Induction of apoptosis in human MDA-MB-468 cells assessed as caspase 3 activity at 3 uM for 16 hrs
MDA-MB-468 [6] = assay: Reduction in Mcl1 level in human MDA-MB-468 cells at 3 uM; type: functional, cell-based; procedure, shortened: as §1

Sequence of Induced myeloid leukemia cell differentiation protein Mcl-1/Bcl-2-like protein 11 (Q07820 whole entry): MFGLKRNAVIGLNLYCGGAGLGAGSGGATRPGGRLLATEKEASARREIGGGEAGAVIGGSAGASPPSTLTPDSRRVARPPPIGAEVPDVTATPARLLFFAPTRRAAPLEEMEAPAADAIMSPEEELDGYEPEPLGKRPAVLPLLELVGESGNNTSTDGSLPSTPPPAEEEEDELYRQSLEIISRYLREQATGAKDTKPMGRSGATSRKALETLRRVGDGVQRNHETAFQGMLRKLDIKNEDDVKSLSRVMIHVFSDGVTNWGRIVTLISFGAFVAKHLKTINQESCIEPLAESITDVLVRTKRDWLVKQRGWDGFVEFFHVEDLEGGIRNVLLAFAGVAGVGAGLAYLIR
Sequence of Induced myeloid leukemia cell differentiation protein Mcl-1/Bcl-2-like protein 11 (O43521 whole entry, further chain): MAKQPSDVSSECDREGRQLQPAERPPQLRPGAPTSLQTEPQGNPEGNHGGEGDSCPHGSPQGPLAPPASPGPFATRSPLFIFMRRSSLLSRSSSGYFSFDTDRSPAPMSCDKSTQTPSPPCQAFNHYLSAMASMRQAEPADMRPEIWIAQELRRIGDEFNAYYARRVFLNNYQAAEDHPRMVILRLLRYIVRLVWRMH
Sequence of Bcl-xL/Bcl-2-like protein 11 (Q07817 whole entry): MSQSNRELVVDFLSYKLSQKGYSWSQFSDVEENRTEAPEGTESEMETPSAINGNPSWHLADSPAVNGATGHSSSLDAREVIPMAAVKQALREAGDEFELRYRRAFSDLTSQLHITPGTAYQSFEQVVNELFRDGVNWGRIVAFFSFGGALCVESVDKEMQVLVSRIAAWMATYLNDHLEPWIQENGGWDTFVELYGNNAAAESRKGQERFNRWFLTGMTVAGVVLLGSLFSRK
Sequence of Bcl-xL/Bcl-2-like protein 11 (O43521 whole entry, further chain): as the sequence (O43521 whole entry, further chain) above

Row | IC50 [1] [µM] | IC50 [2] [µM] | SMILES | Activity (MDA-MB-468 [3]) | Activity (MDA-MB-468 [4]) | Activity (MDA-MB-468 [5]) | Activity (MDA-MB-468 [6])
1 | 5.1 | 8.1 | CC(C)(C)OC(=O)Cn1cc(-c2ccc(C(=O)c3[nH]c(Cl)c(Cl)c3-n3c(C(=O)c4ccc(-c5cn(CC(=O)OC(C)(C)C)nn5)cc4O)cc(Cl)c3Cl)c(O)c2)nn1 | inactive | inactive |  | 
2 | 0.6 | 0.5 | CCCCCCCCn1cc(-c2ccc(C(=O)c3[nH]c(Cl)c(Cl)c3-n3c(C(=O)c4ccc(-c5cn(CCCCCCC)nn5)cc4O)cc(Cl)c3Cl)c(O)c2)nn1 |  |  |  | 
3 | 1.6 | 14 | CC(C)(C)OC(=O)Cn1cc(-c2cc(O)c(C(=O)c3[nH]c(Cl)c(Cl)c3-n3c(C(=O)c4cc(Cl)c(-c5cn(CC(=O)OC(C)(C)C)nn5)cc4O)cc(Cl)c3Cl)cc2Cl)nn1 |  |  |  | 
4 | 9.6 | 21.3 | O=C(c1ccccc1O)c1[nH]c(Cl)c(Cl)c1-n1c(C(=O)c2ccc(F)cc2O)cc(Cl)c1Cl | Active |  | Active | 
5 | 3.3 | 1.6 | O=C(c1ccc(-c2cn(Cc3ccccc3)nn2)cc1O)c1[nH]c(Cl)c(Cl)c1-n1c(C(=O)c2ccc(-c3cn(Cc4ccccc4)nn3)cc2O)cc(Cl)c1Cl | inactive | inactive |  | 
6 |  |  | CCc1ccc(C(=O)c2[nH]c(Cl)c(Cl)c2-n2c(C(=O)c3ccc(CC)cc3O)cc(Cl)c2Cl)c(O)c1 | Active |  | Active | 
7 | 3.7 | 3.5 | C=Cc1ccc(C(=O)c2[nH]c(Cl)c(Cl)c2-n2c(C(=O)c3ccc(C=C)cc3O)cc(Cl)c2Cl)c(O)c1 | Active |  | Active | 
8 |  |  | C#Cc1ccc(C(=O)c2[nH]c(Cl)c(Cl)c2-n2c(C(=O)c3ccc(C#C)cc3O)cc(Cl)c2Cl)c(O)c1 | Active |  | Active | 
9 | 39.5 | > 50 | O=C(c1ccc(O)cc1O)c1[nH]c(Cl)c(Cl)c1-n1c(C(=O)c2ccc(O)cc2O)cc(Cl)c1Cl | inactive | inactive |  | 
10 | 1.4 | 3.8 | O=C(c1ccc(-c2cn(C3CCCCC3)nn2)cc1O)c1[nH]c(Cl)c(Cl)c1-n1c(C(=O)c2ccc(-c3cn(C4CCCCC4)nn3)cc2O)cc(Cl)c1Cl | inactive | inactive |  | 
11 | 8.1 | 9.7 | O=C(c1ccc(C(F)(F)F)cc1O)c1[nH]c(Cl)c(Cl)c1-n1c(C(=O)c2ccc(C(F)(F)F)cc2O)cc(Cl)c1Cl | Active |  | Active | 
12 | 15.5 | 64.9 | COc1ccccc1C(=O)c1c(-n2c(C(=O)c3ccccc3OC)cc(Cl)c2Cl)c(Cl)c(Cl)n1C |  |  |  | 
13 |  |  | CCOC(=O)CSc1ccc(C(=O)c2[nH]c(Cl)c(Cl)c2-n2c(C(=O)c3ccc(SCC(=O)OCC)cc3O)cc(Cl)c2Cl)c(O)c1 |  |  |  | inactive
14 |  |  | O=C(c1ccc(P(=O)(O)O)cc1O)c1[nH]c(Cl)c(Cl)c1-n1c(C(=O)c2ccc(P(=O)(O)O)cc2O)cc(Cl)c1Cl | inactive | inactive |  | 
15 | 8 | 9.5 | COc1ccccc1C(=O)c1[nH]c(Cl)c(Cl)c1-n1c(C(=O)c2ccc(Cl)cc2OC)cc(Cl)c1Cl | inactive | inactive |  | 
16 |  | > 100 | CCOC(=O)Cn1cc(-c2ccc(C(=O)c3[nH]c(Cl)c(Cl)c3-n3c(C(=O)c4ccc(-c5cn(CC(=O)OCC)nn5)cc4O)cc(Cl)c3Cl)c(O)c2)nn1 | inactive | inactive |  | 
17 |  |  | Cc1cc(O)c(C(=O)c2[nH]c(Cl)c(Cl)c2-n2c(C(=O)c3cc(Cl)c(C)cc3O)cc(Cl)c2Cl)cc1Cl | Active |  | Active | 
18 |  |  | CC1(C)CCC(c2ccc(Cl)cc2)=C(CN2CCN(c3ccc(C(=O)NS(=O)(=O)c4ccc(N[C@H](CCN5CCOCC5)CSc5ccccc5)c(S(=O)(=O)C(F)(F)F)c4)cc3)CC2)C1 |  |  |  | inactive
19 | > 100 | 7.9 | Cn1c(Cl)c(Cl)c(-n2c(C(=O)c3ccccc3O)cc(Cl)c2Cl)c1C(=O)c1ccccc1O |  |  |  | 
20 | 1 | 2.1 | O=C(c1ccc(OS(=O)(=O)C(F)(F)F)cc1O)c1[nH]c(Cl)c(Cl)c1-n1c(C(=O)c2ccccc2O)cc(Cl)c1Cl | Active |  | Active | 
21 | 3.9 | 18.3 | O=C(c1ccccc1O)c1[nH]c(Cl)c(Cl)c1-n1c(C(=O)c2cc(Cl)ccc2O)cc(Cl)c1Cl | inactive |  | inactive | 

Row | SMILES | IC50 [1] [µM] | IC50 [2] [µM] | Activity (MDA-MB-468 [3]) | Activity (MDA-MB-468 [4]) | Activity (MDA-MB-468 [5]) | Activity (MDA-MB-468 [6])
22 | O=C(O)Cn1cc(-c2ccc(C(=O)c3[nH]c(Cl)c(Cl)c3-n3c(C(=O)c4ccc(-c5cn(CC(=O)O)nn5)cc4O)cc(Cl)c3Cl)c(O)c2)nn1 |  | > 50 | inactive | inactive |  | 
23 | O=C(c1ccccc1O)c1[nH]c(Cl)c(Cl)c1-n1c(C(=O)c2c(O)cccc2F)cc(Cl)c1Cl | 13.1 | 43.7 | inactive | inactive |  | 
24 | O=C(O)Cn1cc(-c2cc(O)c(C(=O)c3[nH]c(Cl)c(Cl)c3-n3c(C(=O)c4cc(Cl)c(-c5cn(CC(=O)O)nn5)cc4O)cc(Cl)c3Cl)cc2Cl)nn1 |  | > 50 | inactive | inactive |  | 
25 | O=C(c1ccccc1O)c1[nH]c(Cl)c(Cl)c1-n1c(C(=O)c2ccccc2O)cc(Cl)c1Cl |  | 16.4 |  |  |  | 
26 | CCOC(=O)Cn1cc(-c2cc(O)c(C(=O)c3[nH]c(Cl)c(Cl)c3-n3c(C(=O)c4cc(Cl)c(-c5cn(CC(=O)OCC)nn5)cc4O)cc(Cl)c3Cl)cc2Cl)nn1 |  | > 100 | inactive | inactive |  | 
27 | O=C(c1ccccc1O)c1[nH]c(Cl)c(Cl)c1-n1c(C(=O)c2ccc(Cl)cc2O)cc(Cl)c1Cl | 6.5 | 9.2 | Active | Active |  | 
28 | O=C(c1cc(Cl)c(O)cc1O)c1[nH]c(Cl)c(Cl)c1-n1c(C(=O)c2cc(Cl)c(O)cc2O)cc(Cl)c1Cl | 10.7 | > 50 | inactive | inactive |  | 
29 | O=C(c1ccccc1O)c1[nH]c(Cl)c(Cl)c1-n1c(C(=O)c2cccc(Cl)c2O)cc(Cl)c1Cl | 4.1 | 10.1 |  |  |  | 
30 | O=C(c1ccc(-c2cn(-c3ccccc3)nn2)cc1O)c1[nH]c(Cl)c(Cl)c1-n1c(C(=O)c2ccc(-c3cn(-c4ccccc4)nn3)cc2O)cc(Cl)c1Cl | 1.5 | 0.8 |  |  |  | 
31 | O=C(O)CSc1ccc(C(=O)c2[nH]c(Cl)c(Cl)c2-n2c(C(=O)c3ccc(SCC(=O)O)cc3O)cc(Cl)c2Cl)c(O)c1 |  | > 100 | inactive | inactive |  | 
32 | O=C(c1ccccc1O)c1[nH]c(Cl)c(Cl)c1-n1c(C(=O)c2cc(F)ccc2O)cc(Cl)c1Cl | 8.9 | 13.3 | Active | Active |  | 

Reference: ChEMBL document CHEMBL3393015, “Design, synthesis and evaluation of marinopyrrole derivatives as selective inhibitors of Mcl-1 binding to pro-apoptotic Bim and dual Mcl-1/Bcl-xL inhibitors” (Eur J Med Chem, 2015)
